Converted amounts (≈) assume the structure as drawn.
Legend:
[1] = test system: Mycobacterium; test: Inhibition of Mycobacterium membrane bound ATP synthase; design: concentration or dose not given beside the values; conditions: concentration not given here
[2] = test system: Mycolicibacterium fortuitum; test: Antimycobacterial activity against Mycobacterium fortuitum ATCC 19542 after 7 days by resazurin assay; format: functional; conditions: ATCC 19542, 168 h
Outline: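 M. fortuitum ATCC 19542 culture diluted to McFarland 2 standard in medium and dispensed into 96-well plates. Compounds came from 2 mg/mL DMF stocks and were screened at 1, 10 and 100, then retested at […]. Controls received DMF alone. After 7 days at 37 °C, 0.01% resazurin was added and colour read after 1 h at 37 °C. MIC was the level keeping the dye blue.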

[3] = test system: Vero; test: Cytotoxicity against african green monkey Vero cells after 72 hrs by MTT assay; format: cell-based; conditions: Chlorocebus sabaeus
Outline: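 Cells were exposed for 72 h, then viability was read as cellular conversion of MTT to formazan with a non-radioactive cell proliferation kit.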

[4] = test system: Mycobacterium tuberculosis; test: Antimycobacterial activity against Mycobacterium tuberculosis H37Rv ATCC 27294 after 7 days by resazurin assay; format: functional; conditions: H37Rv ATCC 27294, 168 h
Outline: (§1)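 Broth microdilution resazurin assay. Culture diluted to McFarland 2 standard in the same medium and added to fresh medium. Test compounds from 2 mg/mL DMF stocks, first tested at 1, 10 and 100, then at 0.3125–5; DMF-only controls. Incubated 37 °C for 7 days, then 0.01% resazurin added. Blue-to-pink change scored; MIC taken as lowest concentration preventing the colour change.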

[5] = test system: Mycolicibacterium smegmatis; test: Antimycobacterial activity against Mycobacterium smegmatis MC2 155 ATCC 19420 after 7 days by resazurin assay; format: functional; conditions: MC2 155 ATCC 19420, 168 h; outline: as §1

COc1ccc(/C=N/NC(=O)c2cnc3ccc(F)cc3c2N[C@@H](CSc2ccccc2)CC(=O)N(C)C)cc1O
inhibition [1]: 90% | MIC [2]: 5 µg/mL (≈ 8.69 µM) | IC50 [3]: > 62.5 µg/mL | MIC [4]: 5 µg/mL (≈ 8.69 µM) | MIC [5]: > 100 µg/mL

CCCCCCCC/C=N/NC(=O)c1cnc2ccc(F)cc2c1N[C@@H](CSc1ccccc1)CC(=O)N(C)C
inhibition [1]: > 95% | MIC [2]: 5 µg/mL (≈ 8.84 µM) | IC50 [3]: > 62.5 µg/mL | MIC [4]: 1 µg/mL (≈ 1.77 µM) | MIC [5]: 10 µg/mL (≈ 17.7 µM)

CN(C)C(=O)C[C@H](CSc1ccccc1)Nc1c(C(=O)N/N=C/c2cccnc2)cnc2ccc(F)cc12
inhibition [1]: 90% | MIC [2]: 10 µg/mL (≈ 18.8 µM) | IC50 [3]: > 62.5 µg/mL | MIC [4]: 5 µg/mL (≈ 9.42 µM) | MIC [5]: > 100 µg/mL

NNC(=O)c1ccncc1 [ISONIAZID]
inhibition [1]: > 95% | MIC [2]: 12.5 µg/mL (≈ 91.1 µM) | IC50 [3]: > 62.5 µg/mL | MIC [4]: 1 µg/mL (≈ 7.29 µM) | MIC [5]: 50 µg/mL (≈ 365 µM)

COc1ccc(/C=N/NC(=O)c2cnc3ccc(F)cc3c2N[C@@H](CSc2ccccc2)CC(=O)N(C)C)cc1
inhibition [1]: 0% | MIC [2]: > 100 µg/mL | MIC [4]: 10 µg/mL (≈ 17.9 µM) | MIC [5]: > 100 µg/mL

CN(C)C(=O)C[C@H](CSc1ccccc1)Nc1c(C(=O)N/N=C/c2cc(F)ccc2O)cnc2c(C(F)(F)F)cccc12
inhibition [1]: 0% | MIC [2]: > 100 µg/mL | MIC [4]: 10 µg/mL (≈ 16.3 µM) | MIC [5]: > 100 µg/mL

COc1ccc(/C=N/NC(=O)c2cnc3c(C(F)(F)F)cccc3c2N[C@@H](CSc2ccccc2)CC(=O)N(C)C)cc1
inhibition [1]: 0% | MIC [2]: > 100 µg/mL | MIC [4]: > 100 µg/mL | MIC [5]: > 100 µg/mL

CSc1ccccc1/C=N/NC(=O)c1cnc2ccc(F)cc2c1N[C@@H](CSc1ccccc1)CC(=O)N(C)C
inhibition [1]: 0% | MIC [2]: > 100 µg/mL | MIC [4]: > 100 µg/mL | MIC [5]: > 100 µg/mL

CN(C)C(=O)C[C@H](CSc1ccccc1)Nc1c(C(=O)N/N=C/c2ccc(Br)s2)cnc2ccc(F)cc12
inhibition [1]: 0% | MIC [2]: > 100 µg/mL | MIC [4]: > 100 µg/mL | MIC [5]: > 100 µg/mL

CN(C)C(=O)C[C@H](CSc1ccccc1)Nc1c(C(=O)N/N=C/c2cccc(OC(F)(F)C(F)F)c2)cnc2ccc(F)cc12
inhibition [1]: > 95% | MIC [2]: 1 µg/mL (≈ 1.55 µM) | IC50 [3]: > 62.5 µg/mL | MIC [4]: 0.625 µg/mL (≈ 0.968 µM) | MIC [5]: 2.5 µg/mL (≈ 3.87 µM)

CO[C@H]1/C=C/O[C@@]2(C)Oc3c(C)c(O)c4c(O)c(c(/C=N/N5CCN(C)CC5)c(O)c4c3C2=O)NC(=O)/C(C)=C\C=C\[C@H](C)[C@H](O)[C@@H](C)[C@@H](O)[C@@H](C)[C@H](OC(C)=O)[C@@H]1C [RIFAMPIN]
inhibition [1]: > 95% | MIC [2]: 1.5 µg/mL (≈ 1.82 µM) | IC50 [3]: > 62.5 µg/mL | MIC [4]: 0.5 µg/mL (≈ 0.608 µM) | MIC [5]: 1.5 µg/mL (≈ 1.82 µM)

CN(C)C(=O)C[C@H](CSc1ccccc1)Nc1c(C(=O)N/N=C/c2ccc(F)cc2)cnc2c(C(F)(F)F)cccc12
inhibition [1]: 90% | MIC [2]: 10 µg/mL (≈ 16.7 µM) | IC50 [3]: > 62.5 µg/mL | MIC [4]: 5 µg/mL (≈ 8.37 µM) | MIC [5]: > 100 µg/mL

CN(C)C(=O)C[C@H](CSc1ccccc1)Nc1c(C(=O)N/N=C/c2cc(F)ccc2O)cnc2ccc(F)cc12
inhibition [1]: 0% | MIC [2]: > 100 µg/mL | MIC [4]: 10 µg/mL (≈ 17.7 µM) | MIC [5]: > 100 µg/mL

CCCCCCCC/C=N/NC(=O)c1cnc2c(C(F)(F)F)cccc2c1N[C@@H](CSc1ccccc1)CC(=O)N(C)C
inhibition [1]: > 95% | MIC [2]: 5 µg/mL (≈ 8.12 µM) | IC50 [3]: > 62.5 µg/mL | MIC [4]: 1 µg/mL (≈ 1.62 µM) | MIC [5]: 10 µg/mL (≈ 16.2 µM)

CN(C)C(=O)C[C@H](CSc1ccccc1)Nc1c(C(=O)N/N=C/c2ccc(OC(F)(F)F)cc2)cnc2ccc(F)cc12
inhibition [1]: 90% | MIC [2]: 5 µg/mL (≈ 8.15 µM) | IC50 [3]: > 62.5 µg/mL | MIC [4]: 2.5 µg/mL (≈ 4.07 µM) | MIC [5]: > 100 µg/mL

CSc1ccccc1/C=N/NC(=O)c1cnc2c(C(F)(F)F)cccc2c1N[C@@H](CSc1ccccc1)CC(=O)N(C)C
inhibition [1]: 0% | MIC [2]: > 100 µg/mL | MIC [4]: > 100 µg/mL | MIC [5]: > 100 µg/mL

COc1ccc(/C=N/NC(=O)c2cnc3c(C(F)(F)F)cccc3c2N[C@@H](CSc2ccccc2)CC(=O)N(C)C)cc1O
inhibition [1]: 90% | MIC [2]: 10 µg/mL (≈ 16 µM) | IC50 [3]: > 62.5 µg/mL | MIC [4]: 5 µg/mL (≈ 7.99 µM) | MIC [5]: > 100 µg/mL

CSCC/C=N/NC(=O)c1cnc2c(C(F)(F)F)cccc2c1N[C@@H](CSc1ccccc1)CC(=O)N(C)C
inhibition [1]: 90% | MIC [2]: > 100 µg/mL | MIC [4]: 10 µg/mL (≈ 17.3 µM) | MIC [5]: > 100 µg/mL

CN(C)C(=O)C[C@H](CSc1ccccc1)Nc1c(C(=O)N/N=C/c2ccc(F)cc2)cnc2ccc(F)cc12
inhibition [1]: 95% | MIC [2]: 5 µg/mL (≈ 9.13 µM) | IC50 [3]: > 62.5 µg/mL | MIC [4]: 1 µg/mL (≈ 1.83 µM) | MIC [5]: 10 µg/mL (≈ 18.3 µM)

COc1ccc(/C=N/NC(=O)c2cnc3ccc(F)cc3c2N[C@@H](CSc2ccccc2)CC(=O)N(C)C)c(F)c1
inhibition [1]: 0% | MIC [2]: > 100 µg/mL | MIC [4]: 5 µg/mL (≈ 8.66 µM) | MIC [5]: > 100 µg/mL

CN(C)C(=O)C[C@H](CSc1ccccc1)Nc1c(C(=O)N/N=C/c2ccccc2F)cnc2ccc(F)cc12
inhibition [1]: > 95% | MIC [2]: 5 µg/mL (≈ 9.13 µM) | IC50 [3]: > 62.5 µg/mL | MIC [4]: 1 µg/mL (≈ 1.83 µM) | MIC [5]: 10 µg/mL (≈ 18.3 µM)

CSCC/C=N/NC(=O)c1cnc2ccc(F)cc2c1N[C@@H](CSc1ccccc1)CC(=O)N(C)C
inhibition [1]: 0% | MIC [2]: > 100 µg/mL | MIC [4]: > 100 µg/mL | MIC [5]: > 100 µg/mL

CN(C)C(=O)C[C@H](CSc1ccccc1)Nc1c(C(=O)N/N=C/c2ccccc2F)cnc2c(C(F)(F)F)cccc12
inhibition [1]: 90% | MIC [2]: > 100 µg/mL | IC50 [3]: > 62.5 µg/mL | MIC [4]: 2.5 µg/mL (≈ 4.18 µM) | MIC [5]: 5 µg/mL (≈ 8.37 µM)

CN(C)C(=O)C[C@H](CSc1ccccc1)Nc1c(C(=O)N/N=C/c2ccc(OC(F)(F)F)cc2)cnc2c(C(F)(F)F)cccc12
inhibition [1]: 90% | MIC [2]: 5 µg/mL (≈ 7.53 µM) | IC50 [3]: > 62.5 µg/mL | MIC [4]: 5 µg/mL (≈ 7.53 µM) | MIC [5]: > 100 µg/mL

CN(C)C(=O)C[C@H](CSc1ccccc1)Nc1c(C(=O)N/N=C/c2cccnc2)cnc2c(C(F)(F)F)cccc12
inhibition [1]: > 95% | MIC [2]: 1 µg/mL (≈ 1.72 µM) | IC50 [3]: > 62.5 µg/mL | MIC [4]: 0.625 µg/mL (≈ 1.08 µM) | MIC [5]: 2.5 µg/mL (≈ 4.31 µM)

CN(C)C(=O)C[C@H](CSc1ccccc1)Nc1c(C(=O)N/N=C/c2ccc(Br)s2)cnc2c(C(F)(F)F)cccc12
inhibition [1]: 90% | MIC [2]: > 100 µg/mL | IC50 [3]: > 62.5 µg/mL | MIC [4]: 10 µg/mL (≈ 15 µM) | MIC [5]: > 100 µg/mL

COc1ccc(/C=N/NC(=O)c2cnc3c(C(F)(F)F)cccc3c2N[C@@H](CSc2ccccc2)CC(=O)N(C)C)c(F)c1
inhibition [1]: 90% | MIC [2]: > 100 µg/mL | MIC [4]: 10 µg/mL (≈ 15.9 µM) | MIC [5]: > 100 µg/mL

CN(C)C(=O)C[C@H](CSc1ccccc1)Nc1c(C(=O)N/N=C/c2cccc(OC(F)(F)C(F)F)c2)cnc2c(C(F)(F)F)cccc12
inhibition [1]: > 95% | MIC [2]: 2.5 µg/mL (≈ 3.59 µM) | IC50 [3]: > 62.5 µg/mL | MIC [4]: 1 µg/mL (≈ 1.44 µM) | MIC [5]: 5 µg/mL (≈ 7.19 µM)

— ChEMBL document CHEMBL1159109, “Design and synthesis of some new quinoline-3-carbohydrazone derivatives as potential antimycobacterial agents” (Bioorg Med Chem Lett, 2010)
